Compound activity (PubChem)
Only some compounds are listed: those with a hit (about 2.4% of all), similar ones and a draw of the others.
MIN6 prolif-1 – MIN6 beta-cell proliferation induction; MIN6 cells proliferation, ATPlite luminescence, 48 h; cells starved in 0.2% serum; 100% = growth in 10% serum; proliferation, % at 10 µM; hit rate 0.29% among 330,000;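 active means compounds whose signal lies at least 3.5 SD above the mean of all wells on their plate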;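 further: 0% = DMSO-treated cells in low-serum medium and 100% = 10% serum control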
MT1-MMP act inh – blocks activation of human MT1-MMP; P50281; GFP/RFP ratio change, % at 20 µM; hit rate 0.061% among 360,000; HT1080 RFP-PRO-GFP cells, GFP/RFP ratio fluorescence, overnight; percent of plate control window, DMSO zero;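 active means GFP/RFP ratio change of at least 30% with cell ATP level not reduced by more than half and red fluorescence within 50% of control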
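Assay system – RFP-PRO-GFP reporter HT1080 cells · Compound dosing – single dose of 20 µM compound, 1% DMSO final · Incubation – overnight compound exposure at 37 °C · Measure – GFP/RFP fluorescence ratio · Benchmarks – DMSO wells and RFP-L50D-GFP cells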
Myeloid diff MLP – myeloid differentiation induction; ER-HoxA9 myeloid progenitors, lysozyme-GFP differentiation, flow cytometry; calls only at 10 µM; hit rate 1% among 360,000;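 active means normalized GFP-positive differentiation at or above the plate's own cutoff, the solvent-only control mean plus 3 SD; inconclusive means no clear call, values can overlap the other calls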;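 further: cells exposed to compound for four days before flow analysis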
DAGLB inh – blocks human DAGLB lipase activity; AID 504411; inhibition, % at 5.17 µM; Q8NCG7; HEK293T DAGLB membrane lysate, EnzChek fluorogenic substrate; hit rate 0.059% among 340,000; in the data active means inhibition above about 34%;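 further: 0% = enzyme with vehicle and 100% = wells lacking enzyme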
SENP1 inh – blocks the human SENP1 SUMO protease catalytic domain. Q9P0U3. recombinant SENP1 catalytic domain, CyPet-SUMO1-YPet FRET cleavage. inhibition, % at 10 µM. hit rate 0.21% among 360,000;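 active means inhibition at least 30% at 10 µM, raw YFP signal under a set limit, fluorescence ratio 0.5 to 1.5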;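 further: 0% = enzyme with DMSO and 100% = no enzyme wells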
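Compound: 10 µM single point, 0.5% DMSO; Test system: hSENP1 catalytic domain, recombinant; Timing: 50 min reaction at room temperature; Technique: FRET, CFP and YFP emission; Control set: no-enzyme wells low, DMSO-plus-enzyme wells high control.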
CendR NRP1 mod – modulators of CendR peptide binding to human neuropilin-1; FAM-RPARPAR peptide binding to NRP-1, fluorescence polarization; hit rate 0.85% among 360,000; inhibition, % at 25 µM; O14786;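 active means inhibition or corrected inhibition above about 18%, plus a signal ratio from 0.5 to 1.5, limit read from the data, passing the limit was not always enough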
Target sequence (O14786 whole entry, looked up): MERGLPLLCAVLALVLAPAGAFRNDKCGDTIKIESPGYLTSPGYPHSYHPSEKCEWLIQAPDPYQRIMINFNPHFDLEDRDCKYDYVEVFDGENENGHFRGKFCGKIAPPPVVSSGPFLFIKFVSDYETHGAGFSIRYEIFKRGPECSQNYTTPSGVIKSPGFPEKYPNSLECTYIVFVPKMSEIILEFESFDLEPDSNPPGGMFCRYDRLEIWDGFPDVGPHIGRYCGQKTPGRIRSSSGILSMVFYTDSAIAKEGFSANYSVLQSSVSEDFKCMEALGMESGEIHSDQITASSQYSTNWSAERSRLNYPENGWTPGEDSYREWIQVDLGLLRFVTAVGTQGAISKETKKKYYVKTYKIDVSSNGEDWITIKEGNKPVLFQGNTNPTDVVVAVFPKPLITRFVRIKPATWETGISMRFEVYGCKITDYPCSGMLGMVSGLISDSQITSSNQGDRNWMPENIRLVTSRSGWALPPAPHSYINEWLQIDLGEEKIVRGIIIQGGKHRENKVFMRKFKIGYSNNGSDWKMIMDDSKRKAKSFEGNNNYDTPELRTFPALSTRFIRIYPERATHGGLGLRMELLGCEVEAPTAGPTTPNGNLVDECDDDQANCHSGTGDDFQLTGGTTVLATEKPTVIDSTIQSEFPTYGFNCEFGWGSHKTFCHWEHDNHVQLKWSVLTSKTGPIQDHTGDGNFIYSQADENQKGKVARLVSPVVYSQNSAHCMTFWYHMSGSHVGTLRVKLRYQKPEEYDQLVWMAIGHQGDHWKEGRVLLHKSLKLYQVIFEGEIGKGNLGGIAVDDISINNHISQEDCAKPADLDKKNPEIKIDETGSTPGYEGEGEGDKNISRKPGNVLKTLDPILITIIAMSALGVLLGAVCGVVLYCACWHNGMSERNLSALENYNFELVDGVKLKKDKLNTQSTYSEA
MIN6 prolif-2 – confirmation of inducers of beta-cell replication in MIN6 cells. shares compounds with MIN6 prolif-1. MIN6 beta-cell proliferation, ATPlite luminescence, 48 h; cells kept in 0.2% serum; scaled between 0.2% and 10% serum. proliferation increase, % at 50 µM. 920 tested, under 10 active. AID 463095;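 active means proliferation increase above 40% at any of the four tested concentrations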
The depositor's hits bear a star.

Results for CC(=O)Nc1ccc(S(=O)(=O)NC(=O)C23CC4CC(CC(C4)C2)C3)cc1 ?
MIN6 prolif-1: 7.5*; MT1-MMP act inh: -0.4; Myeloid diff MLP: inactive; DAGLB inh: 0.3; SENP1 inh: -1.4; CendR NRP1 mod: 0.1; MIN6 prolif-2: -1.8

How did c1ccc(OCCNc2nc(NCC3CC3)nc3ccsc23)cc1 do in these assays?
MT1-MMP act inh: 0.0; Myeloid diff MLP: inactive; SENP1 inh: 1.0; CendR NRP1 mod: 7.1

What do the screens show for `OCCC1CN(Cc2ccccc2-c2ccco2)CCN1C1CCCC1` (stereo unspecified)?
MIN6 prolif-1: -2.7; MT1-MMP act inh: -1.3; Myeloid diff MLP: inactive; DAGLB inh: -0.5; SENP1 inh: -5.9; CendR NRP1 mod: -0.6

How did COc1ccc(S(=O)(=O)N2CCC3(CC2)OCCN3S(=O)(=O)c2cccs2)cc1 do in these assays?
MIN6 prolif-1: 13.0*; MT1-MMP act inh: -4.5; Myeloid diff MLP: inactive; DAGLB inh: -3.5; SENP1 inh: 0.0; CendR NRP1 mod: 5.5; MIN6 prolif-2: -2.4

Results for Cc1ccc(-c2nn3c(C)nnc3s2)cc1NC(=O)COc1ccc(Cl)cc1 ?
MIN6 prolif-1: 10.0*; MT1-MMP act inh: 0.0; Myeloid diff MLP: inactive; DAGLB inh: 1.3; SENP1 inh: -11.3; CendR NRP1 mod: -4.5; MIN6 prolif-2: -1.5

What do the screens show for `CCOC(=O)c1ccccc1NC(=O)c1cccs1`?
MIN6 prolif-1: 7.4*; MT1-MMP act inh: 0.2; Myeloid diff MLP: inactive; DAGLB inh: -10.3; SENP1 inh: 2.3; CendR NRP1 mod: 11.1; MIN6 prolif-2: 3.9

How did CCCN1Cc2cccc(C(=O)Nc3ccc4c(c3)OCO4)c2C1=O do in these assays?
MIN6 prolif-1: 11.0*; MT1-MMP act inh: 5.6; Myeloid diff MLP: inactive; DAGLB inh: 0.7; SENP1 inh: -1.8; CendR NRP1 mod: 7.4; MIN6 prolif-2: -0.1

How did OCC[C@@H]1C[C@@H](O)[C@H](O)[C@]2(CCCc3ccccc3O2)O1 do in these assays?
MIN6 prolif-1: 13.7*; MT1-MMP act inh: 3.1; Myeloid diff MLP: inactive; DAGLB inh: -2.5; SENP1 inh: 0.2; CendR NRP1 mod: 6.2; MIN6 prolif-2: -2.0

What do the screens show for `CC1CCCCN1C(=O)COC(=O)c1cc([N+](=O)[O-])ccc1N` (stereo unspecified)?
MIN6 prolif-1: 14.7*; MT1-MMP act inh: 0.4; Myeloid diff MLP: inactive; DAGLB inh: -1.2; SENP1 inh: -1.3; CendR NRP1 mod: -5.7; MIN6 prolif-2: 1.0

Results for COc1cccc(NC(=S)NCCc2ccccn2)c1 ?
MIN6 prolif-1: -1.3; MT1-MMP act inh: 4.6; Myeloid diff MLP: inactive; DAGLB inh: -3.0; SENP1 inh: -1.9; CendR NRP1 mod: -3.2

What do the screens show for `COc1ccc(F)cc1S(=O)(=O)NCc1ccccc1`?
MIN6 prolif-1: 0.0*; MT1-MMP act inh: 4.5; Myeloid diff MLP: inactive; DAGLB inh: 0.3; SENP1 inh: 0.6; CendR NRP1 mod: -1.1; MIN6 prolif-2: 0.0

How did Nc1ccc(-c2nnnn2-c2ccc(N)cc2)cc1 do in these assays?
MIN6 prolif-1: 5.3*; MT1-MMP act inh: 1.4; Myeloid diff MLP: inactive; DAGLB inh: 1.9; SENP1 inh: 1.7; CendR NRP1 mod: 12.0; MIN6 prolif-2: -2.8

How did CCn1c(=O)n(CC)c2cc(N3CCCC3)c(NC(=O)c3cccc(OC)c3)cc21 do in these assays?
MIN6 prolif-1: 16.7*; MT1-MMP act inh: 7.9; Myeloid diff MLP: inactive; DAGLB inh: -0.7; SENP1 inh: 1.1; CendR NRP1 mod: 19.0; MIN6 prolif-2: -6.5

What do the screens show for `CCOc1ccc2ncc(S(=O)(=O)c3ccccc3)c(N3CCC4(CC3)OCCO4)c2c1`?
MIN6 prolif-1: 0.0*; MIN6 prolif-2: -6.4

What do the screens show for `NC1=NC(=O)/C(=C/c2ccccc2OS(=O)(=O)c2ccc3ccccc3c2)S1`?
MT1-MMP act inh: 1.9; Myeloid diff MLP: inactive; DAGLB inh: -0.1; SENP1 inh: 2.6; CendR NRP1 mod: 0.2

Results for CC(=O)NC1(C(=O)O)CCCC1 ?
MIN6 prolif-1: -1.6; MT1-MMP act inh: 0.2; Myeloid diff MLP: inactive; DAGLB inh: -1.5; SENP1 inh: -1.1; CendR NRP1 mod: 9.5

What do the screens show for `O=C(Nc1ccc(F)c(Cl)c1)c1cc(C2CCCN(S(=O)(=O)c3cccc4cccnc34)C2)on1` (stereo unspecified)?
MT1-MMP act inh: 8.3; Myeloid diff MLP: inactive; SENP1 inh: 1.8; CendR NRP1 mod: 0.8

How did CCc1onc(C)c1C(=O)O do in these assays?
MIN6 prolif-1: 7.5*; MT1-MMP act inh: -4.6; Myeloid diff MLP: inactive; DAGLB inh: -2.6; SENP1 inh: 2.6; CendR NRP1 mod: -2.4; MIN6 prolif-2: -2.9

What do the screens show for `CCOC(=O)N1C(=O)[C@](CC)(c2ccccc2)N1C(=O)OCC`?
MIN6 prolif-1: 12.2*; MT1-MMP act inh: 2.3; Myeloid diff MLP: inactive; DAGLB inh: -1.4; SENP1 inh: 0.6; CendR NRP1 mod: 13.9; MIN6 prolif-2: -4.9

How did O=C1CCCC2=C1C(c1ccc(O)c(O)c1)Nc1ccc3ccccc3c12 (stereo unspecified) do in these assays?
MIN6 prolif-1: -6.3; MT1-MMP act inh: -6.9; Myeloid diff MLP: inactive; DAGLB inh: 4.4; SENP1 inh: -5.0; CendR NRP1 mod: 5.3

What do the screens show for `COc1ccc(S(=O)(=O)c2cnc3ccc(OC)cc3c2N2CCC3(CC2)OCCO3)cc1`?
MIN6 prolif-1: 1.8; MT1-MMP act inh: -5.9; Myeloid diff MLP: inactive; DAGLB inh: -3.1; SENP1 inh: -4.7; CendR NRP1 mod: -4.4

How did Cc1ccc(-c2c(C(=O)Nc3ccccc3C)c(C)[nH]c(=S)c2C#N)o1 do in these assays?
MIN6 prolif-1: -3.1; MT1-MMP act inh: -20.7; Myeloid diff MLP: inactive; SENP1 inh: 1.1; CendR NRP1 mod: -25.7

Results for Cc1ccc(F)cc1NC(=O)Nc1cc(C(C)(C)C)nn1C ?
MIN6 prolif-1: 6.9*; MT1-MMP act inh: 3.3; Myeloid diff MLP: inactive; DAGLB inh: 3.5; SENP1 inh: 1.7; CendR NRP1 mod: -13.7; MIN6 prolif-2: -2.8

Results for COc1ccccc1CNC(=O)COC(=O)c1cccc(S(=O)(=O)N2CCCCC2)c1 ?
MIN6 prolif-1: 1.1; MT1-MMP act inh: 1.9; Myeloid diff MLP: inactive; DAGLB inh: -2.8; SENP1 inh: 3.9; CendR NRP1 mod: -6.3

What do the screens show for `Cc1cc(Br)ccc1OCC(=O)NNC(=O)C(=O)Nc1ccccc1`?
MIN6 prolif-1: -1.5; MT1-MMP act inh: 2.3; DAGLB inh: 5.4; SENP1 inh: 2.0; CendR NRP1 mod: 0.9
